# Measured values: ChEMBL document CHEMBL1152785, “Synthesis and biological evaluation of a series of novel inhibitor of Nek2/Hec1 analogues” (J Med Chem, 2009)
# Calls of active or inactive are those of the source. No cut-off for these calls is given here.
# Legend:
# MDA-MB-231 = assay: Cytotoxicity against human MDA-MB-231 cells after 4 days XTT assay; type: functional, cell-based; conditions: MDA-MB-231, 96 h
# In short: (§1)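 XTT assay with four-day drug treatment. Cells were plated one day before dosing and drug was added on day 2. XTT was read on day 5 after drug addition by absorbance at 595 nm. Absorbance was converted to percent survival against mock-treated cells to give dose-dependent cytotoxicity. Triplicate sets. HeLa, MDA-MB231 and MDA-MB468 were maintained in DMEM with 10% FBS.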
# HeLa [1] = assay: Cytotoxicity against human HeLa cells after 4 days by XTT assay; type: functional, cell-based; conditions: 96 h; in short: as §1
# HeLa [2] = assay: Anticancer activity against human HeLa cells assessed as reduction of Nek2 level at 25 uM by Western blot assay; type: functional, cell-based
# K562 = assay: Cytotoxicity against human K562 cells after 4 days by XTT assay; type: functional, cell-based; conditions: K562, 96 h
# HeLa [3] = assay: Anticancer activity against human HeLa cells assessed as reduction of Nek2 level at 25 uM after 8 to 11 hrs by Western blot assay; type: functional, cell-based
# MDA-MB-468 = assay: Cytotoxicity against human MDA-MB-468 cells after 4 days by XTT assay; type: functional, cell-based; conditions: MDA-MB-468, 96 h; in short: as §1
# [4] = molecular target: T1, Kinetochore protein NDC80 homolog (Homo sapiens) (UniProt O14777); assay: Inhibition of Hec1/Nek2 complex in human Hela cells assessed as mitotic abnormality with multipolar spindle configuration at 25 uM after 24 hrs by immuno-fluorescent staining; type: cell-based
# T1 sequence (whole entry): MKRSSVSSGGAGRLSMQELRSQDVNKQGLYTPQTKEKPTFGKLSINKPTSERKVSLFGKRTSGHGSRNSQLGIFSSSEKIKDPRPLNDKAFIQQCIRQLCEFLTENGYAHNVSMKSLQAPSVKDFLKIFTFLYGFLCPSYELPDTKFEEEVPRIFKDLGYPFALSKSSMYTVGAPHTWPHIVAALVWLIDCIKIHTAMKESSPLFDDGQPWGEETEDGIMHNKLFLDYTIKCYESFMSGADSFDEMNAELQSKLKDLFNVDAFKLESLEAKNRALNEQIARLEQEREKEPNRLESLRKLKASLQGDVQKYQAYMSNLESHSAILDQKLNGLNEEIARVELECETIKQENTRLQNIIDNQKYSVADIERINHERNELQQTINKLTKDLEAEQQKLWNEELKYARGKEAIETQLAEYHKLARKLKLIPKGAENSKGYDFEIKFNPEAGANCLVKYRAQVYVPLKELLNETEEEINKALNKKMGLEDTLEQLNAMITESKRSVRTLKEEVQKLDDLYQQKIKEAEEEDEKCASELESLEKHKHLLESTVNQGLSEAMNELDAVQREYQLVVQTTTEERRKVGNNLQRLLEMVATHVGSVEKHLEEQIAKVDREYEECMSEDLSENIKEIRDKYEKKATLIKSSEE
smiles,measurement,setting,value
Cc1ccc(-c2csc(NC(=O)c3ccccc3)n2)c(C)c1,IC50,MDA-MB-231,8.6 µM
same,IC50,HeLa [1],8.8 µM
same,Activity,HeLa [2],Active
same,IC50,K562,11.7 µM
same,Activity,HeLa [3],Active
same,IC50,MDA-MB-468,10.5 µM
same,Activity,[4],Active
